Data on 3 compounds can be found in ChEMBL document CHEMBL2417431, “Synthesis and evaluation of hetero- and homodimers of ribosome-targeting antibiotics: antimicrobial activity, in vitro inhibition of translation, and drug resistance” (J Med Chem, 2013).

One may read the IC50 as the concentration at which inhibition is half-maximal. The low end stands for greater potency in that assay, the high end for weaker potency in that assay.

One series relates to Haemophilus influenzae. Nature of the series: Antibacterial activity against Haemophilus influenzae ATCC 51907 by double-dilution technique. The class given is functional. The procedure, abridged:
(§1)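 MIC measured against each bacterial strain using a double-dilution series of each compound. Every determination was run in duplicate or triplicate.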

For series [1], the system named is Mycolicibacterium smegmatis. Kind of series: Antibacterial activity against Mycobacterium smegmatis str. MC2 155 by double-dilution technique. The class given is functional.
Series [2] relates to Staphylococcus epidermidis. Nature of the series: Antibacterial activity against biofilm negative Staphylococcus epidermidis ATCC 12228 by double-dilution technique. Format: functional. In outline: as §1
The next series has as its system Bacillus anthracis. Kind of series: Antibacterial activity against Bacillus anthracis 34F2 Sterne by double-dilution technique. The class given is functional. The procedure, abridged: (§2)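 Double-dilution series of each compound against each strain, reported as MIC. Runs done in duplicate or triplicate.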
The test system of series [3] is Escherichia coli. Kind of series: Antibacterial activity against Escherichia coli MC1061 by double-dilution technique. Format: functional. In outline:
as §2

The test system of the next series is Listeria monocytogenes. Kind of series: Antibacterial activity against Listeria monocytogenes ATCC 19115 by double-dilution technique. Format: functional. In outline: as §2
Series [4] deals with Bacillus subtilis. Nature of the series: Antibacterial activity against Bacillus subtilis 168 by double-dilution technique. The class given is functional. In outline: as §2
Series [5] can be described thus: Drug metabolism assessed as enhanced intracellular survival protein (unknown origin)-mediated conversion at 100 uM by micro plate reader analysis relative to tobramycin. The class given is ADME. The procedure, abridged:
(§3)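 Ellman assay: CoASH release coupled to DTNB (2 mM), read at 412 nm every 30 s for 1 h at 25 °C. Compound at 100 μM. Conditions by enzyme: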

For series [6], the system named is Bacillus subtilis. Nature of the series: Antibacterial activity against Bacillus subtilis 168 harboring AAC(6')/APH(2'')-pRB374 by double-dilution technique. Format: functional.
The subject of series [7] is Staphylococcus aureus. Nature of the series: Antibacterial activity against Staphylococcus aureus ATCC 29213 by double-dilution technique. Format: functional. In outline: as §2
The subject of series [8] is Staphylococcus aureus. Nature of the series: Antibacterial activity against Staphylococcus aureus expressing NorA by double-dilution technique. The class given is functional. In outline:
as §2

Series [9] in a line: Drug metabolism assessed as aminoglycoside 2'-N-acetyltransferase Ic (unknown origin)-mediated conversion at 100 uM by micro plate reader analysis relative to tobramycin. The class given is ADME. The procedure, abridged:
as §3

In the next series the test system is Bacillus cereus. Nature of the series: Antibacterial activity against Bacillus cereus ATCC 11778 by double-dilution technique. The class given is functional. The procedure, abridged: as §1
Series [10] can be described thus: Drug metabolism assessed as aminoglycoside 3-N-acetyltransferase AAC(3)-IV (unknown origin)-mediated conversion at 100 uM by micro plate reader analysis relative to tobramycin. The class given is ADME. The procedure, abridged: as §3
In series [11] the test system is Escherichia coli. Kind of series: Inhibition of protein synthesis in Escherichia coli S30 extracts after 90 mins by coupled transcription/translation assay. The conditions noted are these: 1.5 h. The class given is functional. The procedure, abridged: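 E. coli extract coupled transcription/translation with luciferase reporter. Reactions with varying compound concentrations ran 90 min at 37 °C, were chilled on ice, then diluted in Tris-phosphate pH 7.8 buffer containing DTT, glycerol, Triton X-100 and BSA. Luminescence was read immediately after adding luciferase reagent. IC50 came from concentration-response fits of at least two independent experiments.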

A further series deals with Streptococcus pyogenes. Nature of the series: Antibacterial activity against Streptococcus pyogenes Serotype M12 MGAS9429 by double-dilution technique. The class given is functional. The procedure, abridged:
as §1

≈ marks a conversion by molar mass, not a printed value.

With `NC[C@H]1O[C@H](O[C@H]2[C@H](O)[C@@H](O[C@@H]3O[C@H](CSCCOCCSCC(=O)N[C@H](CO)[C@H](O)c4ccc([N+](=O)[O-])cc4)[C@@H](O)[C@H](N)[C@H]3O)[C@H](N)C[C@@H]2N)[C@H](N)C[C@@H]1O`, the MIC was 150 µg/mL (≈ 179 µM) against Haemophilus influenzae; 18.8 µg/mL (≈ 22.4 µM) in series [1]; 8 µg/mL (≈ 9.52 µM) in series [2]; greater than 150 µg/mL against Bacillus anthracis; greater than 150 µg/mL in the series on Escherichia coli [3]; greater than 150 µg/mL in the series on Listeria monocytogenes. Besides, the MIC was 150 µg/mL (≈ 179 µM) in the series with Bacillus subtilis [4]; greater than 150 µg/mL against Bacillus subtilis [6]; greater than 150 µg/mL with Staphylococcus aureus [7]; greater than 150 µg/mL with Staphylococcus aureus [8]; greater than 150 µg/mL against Bacillus cereus; 8 µg/mL (≈ 9.52 µM) against Streptococcus pyogenes. For the same compound, the “fold change (FC)” value in series [5] is 2.9; in series [9], 2; in series [10], 1.8. Moreover, in the series on Escherichia coli [11], the IC50 came out at 1490 nM.

Take `NC[C@H]1O[C@H](O[C@H]2[C@H](O)[C@@H](O[C@@H]3O[C@H](CSCCOCCSSCCOCCSC[C@H]4O[C@@H](O[C@@H]5[C@@H](O)[C@H](O[C@H]6O[C@H](CN)[C@@H](O)C[C@H]6N)[C@@H](N)C[C@H]5N)[C@H](O)[C@@H](N)[C@@H]4O)[C@@H](O)[C@H](N)[C@H]3O)[C@H](N)C[C@@H]2N)[C@H](N)C[C@@H]1O`: the MIC in the series with Haemophilus influenzae was 9.4 µg/mL (≈ 8.01 µM); in [1] it was 2.3 µg/mL (≈ 1.96 µM); in [2] it was 16 µg/mL (≈ 13.6 µM); with Bacillus anthracis, 37.5 µg/mL (≈ 32 µM); against Escherichia coli [3], 18.8 µg/mL (≈ 16 µM); against Listeria monocytogenes, 37.5 µg/mL (≈ 32 µM). In addition, the MIC against Bacillus subtilis [4] was found to be 0.6 µg/mL (≈ 0.511 µM); against Bacillus subtilis [6] it was 37.5 µg/mL (≈ 32 µM); in the series on Staphylococcus aureus [7], 37.5 µg/mL (≈ 32 µM); with Staphylococcus aureus [8] it was 9.4 µg/mL (≈ 8.01 µM); in the series on Bacillus cereus, 75 µg/mL (≈ 63.9 µM); with Streptococcus pyogenes, 64 µg/mL (≈ 54.5 µM). Besides, the figures for the “fold change (FC)” value in [5], in [9] and in series [10] were 4.1, 2.4 and 2, respectively. In the series on Escherichia coli [11], the IC50 is 270 nM.

Take `CCC[C@@H]1C[C@@H](C(=O)NC([C@H]2O[C@H](SC)[C@H](O)[C@@H](O)[C@H]2O)[C@@H](C)SCCOCCSSCCOCCSC[C@H]2O[C@@H](O[C@@H]3[C@@H](O)[C@H](O[C@H]4O[C@H](CN)[C@@H](O)C[C@H]4N)[C@@H](N)C[C@H]3N)C(O)[C@@H](N)[C@@H]2O)N(C)C1` (single isomer, unassigned): the MIC against Haemophilus influenzae was found to be 75 µg/mL (≈ 67.4 µM); in series [1] it was 4.7 µg/mL (≈ 4.22 µM); in [2] it was 2 µg/mL (≈ 1.8 µM); in the series with Bacillus anthracis, 2.3 µg/mL (≈ 2.07 µM); in the series on Escherichia coli [3], 4.7 µg/mL (≈ 4.22 µM); in the series with Listeria monocytogenes, 18.8 µg/mL (≈ 16.9 µM). Further, the MIC was 1.2 µg/mL (≈ 1.08 µM) against Bacillus subtilis [4]; 150 µg/mL (≈ 135 µM) in the series on Bacillus subtilis [6]; 2.3 µg/mL (≈ 2.07 µM) in the series with Staphylococcus aureus [7]; 4.7 µg/mL (≈ 4.22 µM) with Staphylococcus aureus [8]; 9.4 µg/mL (≈ 8.45 µM) with Bacillus cereus; 64 µg/mL (≈ 57.5 µM) in the series with Streptococcus pyogenes. The “fold change (FC)” value turned out to be 2.6 in series [5], 1.6 in [9] and 1.4 in series [10]. In addition, the IC50 in the series on Escherichia coli [11] is 980 nM.
